ChEMBL document CHEMBL4622983, “Structure-Activity Relationship Studies of α-Ketoamides as Inhibitors of the Phospholipase A and Acyltransferase Enzyme Family” (J Med Chem, 2020)
The source made the active and inactive calls. The rule behind the calls is not given here.

What was measured:
[1] = target: Cannabinoid receptor 2 (Homo sapiens) (UniProt P34972); test: Displacement of [3H]CP55940 from human CB2 receptor expressed in CHOK1 cell membranes at 10 uM by liquid scintillation spectrometry analysis; conditions: CHO-K1
Summary of the method: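 [3H]CP55940 displacement at human CB1 or CB2 receptors, single test concentration 10 μM. Result expressed as % radioligand displacement ± SD (N = 2, n = 2).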

[2] = target: Monoacylglycerol lipase ABHD6 (Mus musculus) (UniProt Q8R2Y0); test: Inhibition of mouse brain membrane ABHD6 assessed as enzyme remaining activity at 10 uM preincubated for 30 mins followed by MB064 or FP-TAMRA addition and measured after 15 mins by SDS-PAGE based ABPP analysis relative to control; format: cell membranes
Summary of the method: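 Mouse brain membrane proteome (2 μg/μL) preincubated with 10 μM inhibitor for 30 min at rt. Then MB064 250 nM or FP-TAMRA 500 nM for 15 min at rt. Resolved on 10% SDS-PAGE, fluorescence normalized to Coomassie. Reported as % remaining activity ± SD, n = 3.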

[3] = target: T1, Phospholipase A and acyltransferase 2 (Homo sapiens) (UniProt Q9NWW9); test: Inhibition of full-length C-terminal FLAG-tagged human PLAAT2 expressed in human U2OS cells assessed as reduction in absolute N-palmitoylethanolamine level at 10 uM incubated for 4 hrs by LC-MS/MS analysis; format: cell-based
T1 sequence (whole entry): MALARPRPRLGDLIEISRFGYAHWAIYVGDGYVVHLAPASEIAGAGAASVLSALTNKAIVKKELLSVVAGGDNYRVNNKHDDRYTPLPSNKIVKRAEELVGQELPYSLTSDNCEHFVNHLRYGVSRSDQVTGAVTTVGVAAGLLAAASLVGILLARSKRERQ
Summary of the method: (§1)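 U2OS cells transfected with PLAAT2, PLAAT5 or empty vector (PEI, 1:5 plasmid/PEI). At 24 h, switched to serum-free medium with 10 μM compound (0.1% DMSO) or DMSO for 4 h at 37 °C. Pellets extracted with MTBE against deuterated internal standards. NAEs, 2-AG and free fatty acids quantified by LC–MS/MS, normalized to live cell count. Four biological replicates; one-way ANOVA.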

[4] = target: T1, Phospholipase A and acyltransferase 2 (Homo sapiens); test: Inhibition of full-length C-terminal FLAG-tagged human PLAAT2 expressed in human U2OS cells assessed as reduction in absolute N-oleoylethanolamine level at 10 uM incubated for 4 hrs by LC-MS/MS analysis; format: cell-based; summary of the method: as §1
[5] = target: T2, Phospholipase A and acyltransferase 5 (Homo sapiens) (UniProt Q96KN8); test: Inhibition of full-length C-terminal FLAG-tagged human PLAAT5 expressed in human U2OS cells assessed as reduction in absolute N-oleoylethanolamine level at 10 uM incubated for 4 hrs by LC-MS/MS analysis; format: cell-based; summary of the method: as §1
T2 sequence (whole entry): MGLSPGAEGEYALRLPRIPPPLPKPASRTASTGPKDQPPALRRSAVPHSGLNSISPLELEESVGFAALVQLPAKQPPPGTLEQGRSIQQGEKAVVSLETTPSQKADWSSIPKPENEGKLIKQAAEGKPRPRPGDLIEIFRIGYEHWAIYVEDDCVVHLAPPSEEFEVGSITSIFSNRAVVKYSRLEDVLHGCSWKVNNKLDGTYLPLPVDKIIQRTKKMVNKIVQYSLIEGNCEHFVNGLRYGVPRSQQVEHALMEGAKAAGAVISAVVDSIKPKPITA

[6] = target: T1, Phospholipase A and acyltransferase 2 (Homo sapiens); test: Inhibition of full-length C-terminal FLAG-tagged human PLAAT2 expressed in human U2OS cells assessed as reduction in absolute N-linoleoylethanolamine level at 10 uM incubated for 4 hrs by LC-MS/MS analysis; format: cell-based; summary of the method: as §1
[7] = target: T2, Phospholipase A and acyltransferase 5 (Homo sapiens); test: Inhibition of full-length C-terminal FLAG-tagged human PLAAT5 expressed in human U2OS cells assessed as reduction in absolute N-linoleoylethanolamine level at 10 uM incubated for 4 hrs by LC-MS/MS analysis; format: cell-based; summary of the method: as §1
[8] = target: T2, Phospholipase A and acyltransferase 5 (Homo sapiens); test: Inhibition of full-length C-terminal FLAG-tagged human PLAAT5 expressed in human U2OS cells assessed as reduction in absolute N-eicosapentaenoylethanolamine level at 10 uM incubated for 4 hrs by LC-MS/MS analysis; format: cell-based; summary of the method: as §1
[9] = system: U2OS; test: Downregulation of N-linoleoylethanolamine level in human U2OS cells at 10 uM after 4 hrs by LC-MS/MS analysis; format: functional, cell-based; summary of the method: as §1
[10] = system: U2OS; test: Downregulation of N-arachidonoylethanolamine level in human U2OS cells at 10 uM after 4 hrs by LC-MS/MS analysis; format: functional, cell-based; summary of the method: as §1
[11] = system: U2OS; test: Downregulation of N-eicosapentaenoylethanolamine level in human U2OS cells at 10 uM after 4 hrs by LC-MS/MS analysis; format: functional, cell-based; summary of the method: as §1
[12] = target: T2, Phospholipase A and acyltransferase 5 (Homo sapiens); test: Inhibition of full-length C-terminal FLAG-tagged human PLAAT5 expressed in human U2OS cells assessed as reduction in N-docosahexaenoylethanolamine level at 10 uM incubated for 4 hrs by LC-MS/MS analysis; format: cell-based; summary of the method: as §1
[13] = target: T2, Phospholipase A and acyltransferase 5 (Homo sapiens); test: Inhibition of full-length C-terminal FLAG-tagged human PLAAT5 expressed in human U2OS cells assessed as reduction in arachidonic acid level at 10 uM incubated for 4 hrs by LC-MS/MS analysis; format: cell-based; summary of the method: as §1
[14] = target: T2, Phospholipase A and acyltransferase 5 (Homo sapiens); test: Inhibition of full-length C-terminal FLAG-tagged human PLAAT5 expressed in human U2OS cells assessed as reduction in 2-AG level at 10 uM incubated for 4 hrs by LC-MS/MS analysis; format: cell-based; summary of the method: as §1
[15] = system: U2OS; test: Inhibition of serine hydrolase in human U2OS cell membrane fraction at 10 uM preincubated for 30 mins followed by MB064 addition and measured after 15 mins by SDS-PAGE based competitive ABPP analysis
Summary of the method: (§2)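 U2OS cytosol or membrane lysate at 2.5 μg/μL, pretreated with inhibitor or DMSO vehicle for 30 min at rt. Probe then added for 15 min at rt: MB064 at 2 μM or FP-TAMRA at 500 nM. Samples denatured in Laemmli buffer and resolved by SDS-PAGE. In-gel fluorescence scanned at Cy3/Cy5 settings and normalized to Coomassie staining.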

[16] = system: U2OS; test: Inhibition of serine hydrolase in human U2OS cytosolic fraction at 10 uM preincubated for 30 mins followed by FP-TAMRA addition and measured after 15 mins by SDS-PAGE based competitive ABPP analysis; summary of the method: as §2
[17] = target: Cytosolic phospholipase A2 (Homo sapiens) (UniProt P47712); test: Inhibition of human PLA2G4A expressed in HEK293T cell lysates at 50 uM preincubated for 30 mins followed by FP-TAMRA addition and measured after 20 mins by SDS-PAGE based competitive ABPP analysis; format: cell-free; conditions: HEK-293T
[18] = target: Cytosolic phospholipase A2 beta (Homo sapiens) (UniProt P0C869); test: Inhibition of human PLA2G4B expressed in HEK293T cell lysates at 10 uM preincubated for 30 mins followed by FP-TAMRA addition and measured after 20 mins by SDS-PAGE based competitive ABPP analysis; format: cell-free; conditions: HEK-293T
Summary of the method: (§3)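 hPLA2G4B, C or D-overexpressing membrane lysate (1 μg/μL) preincubated with inhibitor for 30 min at rt. FP-TAMRA 500 nM added for 20 min at rt. In-gel fluorescence after SDS-PAGE, normalized to Coomassie.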

[19] = target: Cytosolic phospholipase A2 gamma (Homo sapiens) (UniProt Q9UP65); test: Inhibition of human PLA2G4C expressed in HEK293T cell lysates at 10 uM preincubated for 30 mins followed by FP-TAMRA addition and measured after 20 mins by SDS-PAGE based competitive ABPP analysis; format: cell-free; conditions: HEK-293T; summary of the method: as §3
Chain of Cytosolic phospholipase A2 gamma (Homo sapiens) (Q9UP65 whole entry): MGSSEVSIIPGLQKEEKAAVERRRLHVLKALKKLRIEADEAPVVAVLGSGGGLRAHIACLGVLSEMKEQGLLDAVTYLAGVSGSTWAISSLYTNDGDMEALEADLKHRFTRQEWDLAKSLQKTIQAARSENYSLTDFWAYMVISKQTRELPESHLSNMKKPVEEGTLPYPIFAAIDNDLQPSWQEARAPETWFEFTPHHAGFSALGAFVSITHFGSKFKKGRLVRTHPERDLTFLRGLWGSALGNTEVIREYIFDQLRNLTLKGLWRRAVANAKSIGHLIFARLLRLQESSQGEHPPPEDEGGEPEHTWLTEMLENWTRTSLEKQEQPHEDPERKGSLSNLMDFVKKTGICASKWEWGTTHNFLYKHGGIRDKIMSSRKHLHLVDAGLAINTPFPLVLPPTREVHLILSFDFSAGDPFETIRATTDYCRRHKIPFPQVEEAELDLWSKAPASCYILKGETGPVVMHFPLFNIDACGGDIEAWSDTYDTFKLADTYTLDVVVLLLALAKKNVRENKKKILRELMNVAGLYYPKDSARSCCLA

Chain of Cytosolic phospholipase A2 (Homo sapiens) (P47712 whole entry): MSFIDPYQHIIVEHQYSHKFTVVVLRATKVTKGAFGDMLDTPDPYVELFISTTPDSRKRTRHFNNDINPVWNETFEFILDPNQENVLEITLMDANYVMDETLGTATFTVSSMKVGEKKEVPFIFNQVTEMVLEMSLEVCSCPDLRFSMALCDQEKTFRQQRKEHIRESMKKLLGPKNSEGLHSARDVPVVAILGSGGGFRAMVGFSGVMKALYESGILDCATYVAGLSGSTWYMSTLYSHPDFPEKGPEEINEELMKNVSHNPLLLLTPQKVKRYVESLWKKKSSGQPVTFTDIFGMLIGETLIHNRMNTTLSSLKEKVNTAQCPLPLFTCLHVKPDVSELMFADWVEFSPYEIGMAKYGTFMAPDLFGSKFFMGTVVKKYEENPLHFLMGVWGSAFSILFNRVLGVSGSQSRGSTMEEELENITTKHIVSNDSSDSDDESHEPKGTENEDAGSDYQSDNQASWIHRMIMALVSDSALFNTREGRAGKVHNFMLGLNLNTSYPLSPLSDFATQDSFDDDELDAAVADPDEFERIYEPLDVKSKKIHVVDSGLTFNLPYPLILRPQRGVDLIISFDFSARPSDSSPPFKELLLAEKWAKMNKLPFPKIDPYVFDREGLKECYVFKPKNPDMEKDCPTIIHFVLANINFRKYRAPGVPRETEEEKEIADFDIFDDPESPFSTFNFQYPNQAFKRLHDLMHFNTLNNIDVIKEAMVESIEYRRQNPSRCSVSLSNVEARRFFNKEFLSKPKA
Chain of Monoacylglycerol lipase ABHD6 (Mus musculus) (Q8R2Y0 whole entry): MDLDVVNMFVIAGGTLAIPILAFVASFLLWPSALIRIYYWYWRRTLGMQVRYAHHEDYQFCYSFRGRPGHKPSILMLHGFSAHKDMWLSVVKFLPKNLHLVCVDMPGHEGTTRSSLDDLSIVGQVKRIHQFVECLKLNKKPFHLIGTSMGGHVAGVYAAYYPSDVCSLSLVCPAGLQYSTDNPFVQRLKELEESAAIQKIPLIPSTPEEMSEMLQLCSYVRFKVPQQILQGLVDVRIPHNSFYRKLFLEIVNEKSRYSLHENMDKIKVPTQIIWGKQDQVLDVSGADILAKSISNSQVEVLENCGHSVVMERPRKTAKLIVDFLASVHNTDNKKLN
Chain of Cannabinoid receptor 2 (Homo sapiens) (P34972 whole entry): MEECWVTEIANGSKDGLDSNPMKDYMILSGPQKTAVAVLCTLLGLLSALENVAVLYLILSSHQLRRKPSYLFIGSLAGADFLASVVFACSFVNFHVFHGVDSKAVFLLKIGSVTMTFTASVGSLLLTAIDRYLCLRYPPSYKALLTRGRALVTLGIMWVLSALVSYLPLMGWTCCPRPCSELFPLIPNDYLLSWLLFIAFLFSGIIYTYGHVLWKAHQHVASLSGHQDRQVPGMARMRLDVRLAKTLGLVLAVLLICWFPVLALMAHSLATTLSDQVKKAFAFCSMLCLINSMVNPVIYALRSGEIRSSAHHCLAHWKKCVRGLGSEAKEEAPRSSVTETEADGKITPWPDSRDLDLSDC
Chain of Cytosolic phospholipase A2 beta (Homo sapiens) (P0C869 whole entry): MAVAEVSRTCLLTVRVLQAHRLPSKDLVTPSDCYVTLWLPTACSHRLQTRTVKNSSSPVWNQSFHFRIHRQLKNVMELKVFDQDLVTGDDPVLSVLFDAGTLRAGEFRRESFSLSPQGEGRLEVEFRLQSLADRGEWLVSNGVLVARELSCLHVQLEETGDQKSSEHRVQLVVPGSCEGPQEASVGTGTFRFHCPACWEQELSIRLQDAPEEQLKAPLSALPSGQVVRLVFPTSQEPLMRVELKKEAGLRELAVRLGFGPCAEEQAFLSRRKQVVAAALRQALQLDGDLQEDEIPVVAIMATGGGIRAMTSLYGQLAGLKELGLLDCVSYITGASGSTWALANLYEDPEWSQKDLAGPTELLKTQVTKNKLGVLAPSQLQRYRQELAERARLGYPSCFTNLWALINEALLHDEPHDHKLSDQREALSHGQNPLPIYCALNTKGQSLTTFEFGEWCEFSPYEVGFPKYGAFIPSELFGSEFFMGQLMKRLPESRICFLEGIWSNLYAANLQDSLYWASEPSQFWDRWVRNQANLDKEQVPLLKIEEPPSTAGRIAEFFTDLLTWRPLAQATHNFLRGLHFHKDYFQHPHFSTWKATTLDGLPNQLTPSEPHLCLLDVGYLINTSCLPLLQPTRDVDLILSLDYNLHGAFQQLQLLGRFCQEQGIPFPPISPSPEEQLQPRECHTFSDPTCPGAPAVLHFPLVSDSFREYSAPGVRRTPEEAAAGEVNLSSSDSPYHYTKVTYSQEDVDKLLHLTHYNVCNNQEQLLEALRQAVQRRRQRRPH

Structure (SMILES): O=C(CCCc1ccccc1)C(=O)NCCc1ccc(Oc2ccccc2)cc1
- Activity [1]: 32%
- Activity [2]: 92%
- inhibition [3]: Active
- inhibition [4]: Active
- inhibition [5]: Active
- inhibition [6]: Active
- inhibition [7]: Active
- inhibition [8]: Active
- inhibition [9]: inactive
- inhibition [10]: inactive
- inhibition [11]: inactive
- inhibition [12]: inactive
- inhibition [13]: inactive
- inhibition [14]: inactive
- inhibition [15]: inactive
- inhibition [16]: inactive
- inhibition [17]: inactive
- inhibition [18]: inactive
- inhibition [19]: inactive
